From ChEMBL document CHEMBL1795268, “Synthesis and antimicrobial activity of some novel dicationic sulphonophanes” (2011)
Values after ≈ are worked out from the molar mass of the structure shown. Active and inactive are the calls of the source. The rule behind the calls is not given here.

Key:
[1] = target: Gyrase B (Escherichia coli) (UniProt Q6S6F1); assay: Inhibition of Escherichia coli DNA gyrase B
Proteus vulgaris = assay: Antimicrobial activity against Proteus vulgaris after 24 hrs by agar well diffusion assay; format: functional
Procedure, shortened: (§1)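 Bacterial isolates from a university culture collection were grown in Mueller-Hinton broth for 8 h at 37 °C, then swabbed onto nutrient agar plates. Test solutions went into wells cut in the agar, with commercial antibiotics as positive reference. Plates were incubated at 37 °C for 24 h, and the MIC was read from the zones of inhibition.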

Escherichia coli = assay: Antimicrobial activity against Escherichia coli after 24 hrs by agar well diffusion assay; format: functional; procedure, shortened: as §1
Candida albicans = assay: Antifungal activity against Candida albicans after 48 hrs by agar well diffusion assay; format: functional
Procedure, shortened: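 C. albicans, kept on Sabouraud's dextrose agar, was grown in Sabouraud's dextrose broth at 37 °C for 8 h to make the inoculum for agar well diffusion. The MIC was recorded.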

Vibrio cholerae = assay: Antimicrobial activity against Vibrio cholerae after 24 hrs by agar well diffusion assay; format: functional
Bacillus subtilis = assay: Antimicrobial activity against Bacillus subtilis after 24 hrs by agar well diffusion assay; format: functional; procedure, shortened: as §1
Staphylococcus aureus = assay: Antimicrobial activity against Staphylococcus aureus after 24 hrs by agar well diffusion assay; format: functional; procedure, shortened: as §1

| SMILES | inhibition [1] | MIC (Proteus vulgaris) | MIC (Escherichia coli) | MIC (Candida albicans) | MIC (Vibrio cholerae) | MIC (Bacillus subtilis) | MIC (Staphylococcus aureus) |
| --- | --- | --- | --- | --- | --- | --- | --- |
| O=C1c2ccc(cc2)C[n+]2ccn(c2)Cc2ccc(cc2)S(=O)(=O)c2ccc(cc2)Cn2cc[n+](c2)Cc2ccc1cc2.[Br-].[Br-] | Active | 30 mg/L | 25 mg/L | 5 mg/L | 5 mg/L | 15 mg/L | 15 mg/L |
| O=C1c2ccc(cc2)C[n+]2ccn(c2)Cc2ccc(cc2)S(=O)(=O)c2ccc(cc2)Cn2cc[n+](c2)Cc2ccc(cc2)C(=O)c2cccc1c2.[Br-].[Br-] | – | 25 mg/L | 30 mg/L | 15 mg/L | 30 mg/L | 35 mg/L | 40 mg/L |
| O=C(O)c1cn(C2CC2)c2cc(N3CCNCC3)c(F)cc2c1=O [CIPROFLOXACIN] | – | 10 mg/L (≈ 30.2 µM) | 5 mg/L (≈ 15.1 µM) | – | 10 mg/L (≈ 30.2 µM) | 5 mg/L (≈ 15.1 µM) | 5 mg/L (≈ 15.1 µM) |
| O=S1(=O)c2ccc(cc2)Cn2cc[n+](c2)Cc2cccc(c2)C[n+]2ccn(c2)Cc2ccc1cc2.[Br-].[Br-] | – | 40 mg/L | 55 mg/L | 40 mg/L | 35 mg/L | 20 mg/L | 30 mg/L |
| Clc1ccccc1C(c1ccccc1)(c1ccccc1)n1ccnc1 [CLOTRIMAZOLE] | – | – | – | 5 mg/L (≈ 14.5 µM) | – | – | – |
| O=S1(=O)c2ccc(cc2)Cn2cc[n+](c2)Cc2ccccc2C[n+]2ccn(c2)Cc2ccc1cc2.[Br-].[Br-] | – | 60 mg/L | 30 mg/L | 20 mg/L | 35 mg/L | 40 mg/L | 40 mg/L |
| COc1cc2c(OC)cc1C[n+]1ccn(c1)Cc1ccc(cc1)S(=O)(=O)c1ccc(cc1)Cn1cc[n+](c1)C2.[Br-].[Br-] | – | 30 mg/L | 30 mg/L | 10 mg/L | 40 mg/L | 15 mg/L | 10 mg/L |
| O=S1(=O)c2ccc(cc2)Cn2cc[n+](c2)Cc2ccc(cc2)S(=O)(=O)c2ccc(cc2)C[n+]2ccn(c2)Cc2ccc1cc2.[Br-].[Br-] | Active | 15 mg/L | 15 mg/L | 5 mg/L | 10 mg/L | 10 mg/L | 5 mg/L |
| O=S1(=O)c2ccc(cc2)Cn2cc[n+](c2)Cc2ccc(cc2)C[n+]2ccn(c2)Cc2ccc1cc2.[Br-].[Br-] | – | 40 mg/L | 60 mg/L | 25 mg/L | 70 mg/L | 30 mg/L | 25 mg/L |
| O=S1(=O)c2ccc(cc2)Cn2cc[n+](c2)Cc2ccc(cc2)-c2cccc(c2)-c2ccc(cc2)C[n+]2ccn(c2)Cc2ccc1cc2.[Br-].[Br-] | – | 20 mg/L | 25 mg/L | 5 mg/L | 25 mg/L | 15 mg/L | 30 mg/L |
